Results: ChEMBL document CHEMBL4680184, “Simple amphiphilic α-hydrazido acids: Rational design, synthesis, and in vitro bioactivity profile of a novel class of potential antimicrobial compounds” (Eur J Med Chem, 2020)
Values after ≈ are worked out from the molar mass of the structure shown.

Tests used:
[1] = Retention time of the compound by RP-HPLC analysis; format: physicochemical
How it was run: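 RP-HPLC on C18 column (5 µm, 200 × 4.6 mm), 0.5 mL/min; hydrochlorides at 0.5–1 mg/mL in water:2-propanol 70:30, gradient to 10:90 over 40 min, then 20 min at 10:90. Adjusted retention time = instrumental retention time minus hold-up time.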

Enterococcus faecium = test: Antibacterial activity against Enterococcus faecium 135562 (35C) assessed as inhibition of visible growth after 24 hrs by broth microdilution method; format: functional
How it was run: (§1)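 Compounds dissolved in sterile water at the highest achievable concentration, then serially diluted in Mueller-Hinton II broth per CLSI broth microdilution. Strains grown 6 h in BHI, diluted in MHII to 1 × 10^6 cfu/mL final. Aerobic incubation 37 °C, 24 h; tetracycline internal control; bacteria-only growth controls. MIC = lowest concentration with no visible growth; triplicate.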

Staphylococcus aureus [2] = test: Antibacterial activity against Staphylococcus aureus ATCC 29213 assessed as inhibition of visible growth after 24 hrs by broth microdilution method; format: functional; how it was run: as §1
[3] = Therapeutic index, ratio of HC50 for human erythrocytes to MIC for Escherichia coli ATCC 25922; format: toxicity; conditions: read-out: TI
[4] = Hemolytic activity against human erythrocytes measured after 1 hr by microplate reader based spectrophotometric analysis; format: ADME, cell-based, Erythrocyte
How it was run: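 Heparinized fresh human blood washed three times in PBS pH 7.4 (1000 g, 10 min), resuspended ~20 vol %. Equal volume with 1:2 serial dilutions of compound in PBS, 1 h at 37 °C; PBS and 0.2 vol % Triton X-100 controls. Supernatant diluted 1:60, A350 read. HC50 from three- or four-parameter Hill fit; mean of three replicates.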

Escherichia coli [5] = test: Antibacterial activity against Escherichia coli ATCC 25922 assessed as inhibition of visible growth after 24 hrs by broth microdilution method; format: functional; how it was run: as §1
Enterococcus faecalis [6] = test: Antibacterial activity against Enterococcus faecalis ATCC 29212 assessed as inhibition of visible growth after 24 hrs by broth microdilution method; format: functional; how it was run: as §1
Pseudomonas aeruginosa = test: Antibacterial activity against Pseudomonas aeruginosa ATCC 27853 assessed as inhibition of visible growth after 24 hrs by broth microdilution method; format: functional; how it was run: as §1
[7] = Therapeutic index, ratio of HC50 for human erythrocytes to MIC for Staphylococcus aureus ATCC 29213; format: toxicity; conditions: read-out: TI
Staphylococcus aureus [8] = test: Antibacterial activity against linezolid-methicillin-resistant Staphylococcus aureus AOUC 0915 assessed as inhibition of visible growth after 24 hrs by broth microdilution method; format: functional
How it was run: (§2)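 Broth microdilution per CLSI: strains grown 6 h in BHI broth, diluted in Mueller-Hinton II broth to 1 × 10^6 cfu/mL, mixed 1:1 with serial dilutions of compound in MHII (compounds dissolved in sterile water); aerobic incubation 37 °C, 24 h. MIC = lowest concentration with no visible growth. Tetracycline internal control; triplicate.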

Staphylococcus aureus [9] = test: Antibacterial activity against Staphylococcus aureus ATCC 29213; format: functional; how it was run: as §2
Enterococcus faecalis [10] = test: Antibacterial activity against Enterococcus faecalis ATCC 29212; format: functional; how it was run: as §1
Escherichia coli [11] = test: Antibacterial activity against Escherichia coli ATCC 25922; format: functional; how it was run: as §2
Escherichia coli [12] = test: Antibacterial activity against gentamicin-colistin-resistant Escherichia coli 288328 assessed as inhibition of visible growth after 24 hrs by broth microdilution method; format: functional; how it was run: as §2

| Compound | Retention_time [1] [min] | MIC (Enterococcus faecium) [µg/mL] | MIC (Staphylococcus aureus [2]) [µg/mL] | selectivity ratio [3] | HC50 at 1 h [4] [µg/mL] | MIC (Escherichia coli [5]) [µg/mL] | MIC (Enterococcus faecalis [6]) [µg/mL] | MIC (Pseudomonas aeruginosa) [µg/mL] | selectivity ratio [7] | MIC (Staphylococcus aureus [8]) [µg/mL] | MIC (Staphylococcus aureus [9]) [µg/mL] | MIC (Enterococcus faecalis [10]) [µg/mL] | MIC (Escherichia coli [11]) [µg/mL] | MIC (Escherichia coli [12]) [µg/mL] |
| --- | --- | --- | --- | --- | --- | --- | --- | --- | --- | --- | --- | --- | --- | --- |
| CCCCCCCCCCCC(=O)NN(CC(=O)NCCC)C(=O)CN.Cl | 16.6 | 64 | 64 | 2.6 | 167 | 64 | 64 | 64 | 2.6 |  |  |  |  |  |
| CCCCCCCCCCCCNC(=O)CN(NC(=O)OCc1ccccc1)C(=O)CN.Cl | 21.2 | 8 | 8 | 2.7 | 86 | 32 | 16 | 128 | 11 |  |  |  |  |  |
| CCCCCCCCCCCCCCCCCCNC(=O)CN(NC(C)=O)C(=O)CN.Cl | 28 | 32 | 256 | 0.5 | 228 | 512 | 32 | 512 | 0.9 |  |  |  |  |  |
| CCCCCCCCCCCCCCCCCCNC(=O)CN(NC(=O)CCCCCCC)C(=O)CN.Cl | 33.1 | > 256 | > 256 | < 1 | 267 | > 256 | > 256 | > 256 | < 1 |  |  |  |  |  |
| CCCNC(=O)CN(NC(C)=O)C(=O)CN.O=C(O)C(F)(F)F | 0.3 | 2050 | 1020 | 1.3 | 2700 | 2050 | 2050 | 2050 | 2.6 |  |  |  |  |  |
| CCCCCCCCCCCCNC(=O)CN(C(=O)CN)N(C)C(C)=O | 17.1 | 32 (≈ 86.4 µM) | 64 (≈ 173 µM) |  |  | 128 (≈ 345 µM) | 32 (≈ 86.4 µM) | 256 (≈ 691 µM) |  |  |  |  |  |  |
| CCCCCCCC(=O)NN(CC(=O)NCCC)C(=O)CN.Cl | 5.2 | 1020 | 1020 | 0.4 | 433 | 1020 | 1020 | 2050 | 0.4 |  |  |  |  |  |
| CCCCCCCCCCCCCCCCCC(=O)NN(CC(=O)NCCC)C(=O)CN.Cl | 26.5 | 16 | 64 | 0.5 | 234 | 512 | 32 | 512 | 3.7 |  |  |  |  |  |
| CCCCCCCCCCCCCCCCCCNC(=O)CN(NC(=O)OCc1ccccc1)C(=O)CN.Cl | 30.9 | 256 | 512 | 0.5 | 243 | 512 | 512 | 512 | 0.5 |  |  |  |  |  |
| CCCCCCCCNC(=O)CN(NC(C)=O)C(=O)CN.Cl | 9.3 | 128 | 128 | 0.9 | 223 | 256 | 256 | 256 | 1.7 |  |  |  |  |  |
| CCCCCCCCCCCCCCCCCCNC(=O)CN(NC(=O)CCCCCCCCCCCCCCCCC)C(=O)CN.Cl | 41.8 |  |  |  |  |  |  |  |  |  |  |  |  |  |
| CCCCCCCCCCCCNC(=O)CN(NC(=O)CCCCCCCCCCC)C(=O)CN.Cl | 29.1 | 128 | > 128 | < 3.4 | 438 | > 128 | 128 | > 128 | < 3.4 |  |  |  |  |  |
| CCCCCCCCCCCCNC(=O)CN(NC(C)=O)C(=O)CN.Cl | 17.5 | 32 | 64 | 2 | 127 | 64 | 32 | 64 | 2 |  |  |  |  |  |
| CCCCCCCCCCCCNC(=O)CN(C(=O)CN)N(C)C(=O)C(C)(C)C | 18.9 | 16 (≈ 38.8 µM) | 16 (≈ 38.8 µM) |  |  | 64 (≈ 155 µM) | 16 (≈ 38.8 µM) | 512 (≈ 1240 µM) |  |  |  |  |  |  |
| CCCCCCCCNC(=O)CN(C(=O)CN)N(C)C(=O)OCc1ccccc1 | 13.8 | 128 (≈ 315 µM) | 128 (≈ 315 µM) |  |  | 128 (≈ 315 µM) | 128 (≈ 315 µM) | 256 (≈ 630 µM) |  |  |  |  |  |  |
| CCCCCCCCCCCC(=O)NN(CC(=O)NCCCCCCCC)C(=O)CN.Cl | 23.5 | 8 | 64 | 3.8 | 486 | 128 | 16 | 128 | 7.6 |  |  |  |  |  |
| CCCCCCCCNC(=O)CN(NC(=O)C(C)(C)C)C(=O)CN.Cl | 11.7 | 256 | 512 | 3 | 775 | 256 | 256 | 512 | 1.5 |  |  |  |  |  |
| CCCNC(=O)CN(NC(=O)OCc1ccccc1)C(=O)CN.Cl | 3.4 | 512 | 512 | 1.5 | 775 | 512 | 1020 | 512 | 1.5 |  |  |  |  |  |
| CCCCCCCCCCCCNC(=O)CN(C(=O)CN)N(C)C(=O)OCc1ccccc1 | 20.7 | 8 (≈ 17.3 µM) | 8 (≈ 17.3 µM) |  |  | 64 (≈ 138 µM) | 8 (≈ 17.3 µM) | 512 (≈ 1110 µM) |  |  |  |  |  |  |
| CCCCCCCCNC(=O)CN(C(=O)CN)N(C)C(C)=O | 9.1 | 1020 (≈ 3260 µM) | 2050 (≈ 6510 µM) |  |  | 2050 (≈ 6510 µM) | 1020 (≈ 3260 µM) | 2050 (≈ 6510 µM) |  |  |  |  |  |  |
| CCCCCCCCCCCCCCCCCCNC(=O)CN(NC(=O)CCCCCCCCCCC)C(=O)CN.Cl | 35.9 | 512 | 256 | < 0.7 | 364 | > 512 | 512 | 512 | 1.4 |  |  |  |  |  |
| CCCCCCCCNC(=O)CN(C(=O)CN)N(C)C(=O)C(C)(C)C | 11.7 | 512 (≈ 1440 µM) | 512 (≈ 1440 µM) |  |  | 256 (≈ 718 µM) | 512 (≈ 1440 µM) | 512 (≈ 1440 µM) |  |  |  |  |  |  |
| COc1cccc(OC)c1C(=O)N[C@@H]1C(=O)N2[C@@H]1SC(C)(C)[C@@H]2C(=O)O [METHICILLIN] |  |  |  |  |  |  |  |  |  | > 1020 | 0.5 (≈ 1.31 µM) | > 16 |  |  |
| CCCCCCCCCCCCCCCCCC(=O)NN(CC(=O)NCCCCCCCCCCCC)C(=O)CN.Cl | 35.8 | 256 | 256 | 0.2 | 124 | 512 | 512 | 512 | 0.5 |  |  |  |  |  |
| CCCCCCCCNC(=O)CN(NC(=O)OCc1ccccc1)C(=O)CN.Cl | 14.3 | 64 | 64 | 3 | 189 | 64 | 128 | 128 | 3 |  |  |  |  |  |
| GENTAMICIN |  |  |  |  |  |  |  |  |  |  | 0.12 | 4 | 0.25 | 128 |
| CCCCCCCCCCCCNC(=O)CN(NC(=O)CCCCCCC)C(=O)CN.Cl | 24 | 16 | 64 | 1.4 | 367 | 256 | 32 | 512 | 5.7 |  |  |  |  |  |
| CCCCCCCCNC(=O)CN(NC(=O)c1ccccc1)C(=O)CN.Cl | 12.3 | 128 | 128 | 2.9 | 368 | 128 | 128 | 128 | 2.9 |  |  |  |  |  |
| CCCCCCCCCCCCCCCCCC(=O)NN(CC(=O)NCCCCCCCC)C(=O)CN.Cl | 32.2 | 64 | 128 | 0.4 | 200 | 512 | 512 | 512 | 1.6 |  |  |  |  |  |
